Measured values from different studies.
Organism: Staphylococcus aureus
Observed: microbial growth

Compound	method	strain	time	setting	MIC
CCCCCCCC(=O)CP(=O)(O)O	–	ATCC33591 MRSA	–	drug-resistant strain	200 mg/L
O=[N+]([O-])c1ccc(-c2nc3cc(Cl)ccc3[nH]2)o1	broth dilution	ATCC700699 MRSA	–	drug-resistant strain	2 mg/L
CCCCCCCC/C=C\CCCCCCCCNC(=O)CP(=O)(O)O	–	ATCC33591 MRSA	–	drug-resistant strain	100 mg/L
CO[C@H]1/C=C/O[C@@]2(C)Oc3c(C)c(O)c4c(O)c(c(/C=N/N5CCN(C)CC5)c(O)c4c3C2=O)NC(=O)/C(C)=C\C=C\[C@H](C)[C@H](O)[C@@H](C)[C@@H](O)[C@@H](C)[C@H](OC(C)=O)[C@@H]1C	–	NEWMAN	–	–	0.12 mg/L
c1ccc(CCOC2CCCc3c2[nH]c2ccccc32)cc1 (stereo not drawn)	broth dilution	ATCC29213	–	–	> 16 mg/L
CCCCCCCCCCCCCCCC(=O)NS(=O)(=O)Oc1ccc(OC)cc1	–	ATCC33591 MRSA	–	drug-resistant strain	> 200 mg/L
COC(=O)c1cc(-c2cccc(NC(=S)Nc3cccc(Br)c3)c2)on1	broth dilution	ATCC29213	–	–	> 64 mg/L
CN[C@H](CC(C)C)C(=O)N[C@H]1C(=O)N[C@@H](CC(N)=O)C(=O)N[C@H]2C(=O)N[C@H]3C(=O)N[C@H](C(=O)N[C@H](C(=O)O)c4cc(O)cc(O)c4-c4cc3ccc4O)[C@H](O)c3ccc(c(Cl)c3)Oc3cc2cc(c3O[C@@H]2O[C@H](CO)[C@@H](O)[C@H](O)[C@H]2O[C@H]2C[C@](C)(N)[C@H](O)[C@H](C)O2)Oc2ccc(cc2Cl)[C@H]1O	–	UAMS1	–	–	1 mg/L
CCOc1ccc(-c2nc3ccc(C)cc3[nH]2)cc1	broth dilution	ATCC43300 MRSA	–	drug-resistant strain	256 mg/L
CC(=O)Nc1c2sscc-2[nH]c1=O	–	MRSA	–	drug-resistant strain	2.5 µM
CCCC(=O)CP(=O)(O)O	–	ATCC33591 MRSA	–	drug-resistant strain	> 200 mg/L
COC(=O)c1cc(-c2cccc(NC(=O)Nc3ccc(F)cc3F)c2)on1	broth dilution	ATCC29213	–	–	> 64 mg/L
CN[C@H](CC(C)C)C(=O)N[C@H]1C(=O)N[C@@H](CC(N)=O)C(=O)N[C@H]2C(=O)N[C@H]3C(=O)N[C@H](C(=O)N[C@H](C(=O)O)c4cc(O)cc(O)c4-c4cc3ccc4O)[C@H](O)c3ccc(c(Cl)c3)Oc3cc2cc(c3O[C@@H]2O[C@H](CO)[C@@H](O)[C@H](O)[C@H]2O[C@H]2C[C@](C)(N)[C@H](O)[C@H](C)O2)Oc2ccc(cc2Cl)[C@H]1O	–	ATCC700699	–	drug-resistant strain	0.39 mg/L
O=C(Nc1cccc(-c2cc(C(=O)O)no2)c1)Nc1ccc(Cl)c(Cl)c1	broth dilution	ATCC29213	–	–	> 64 mg/L
CN[C@H](CC(C)C)C(=O)N[C@H]1C(=O)N[C@@H](CC(N)=O)C(=O)N[C@H]2C(=O)N[C@H]3C(=O)N[C@H](C(=O)N[C@H](C(=O)O)c4cc(O)cc(O)c4-c4cc3ccc4O)[C@H](O)c3ccc(c(Cl)c3)Oc3cc2cc(c3O[C@@H]2O[C@H](CO)[C@@H](O)[C@H](O)[C@H]2O[C@H]2C[C@](C)(N)[C@H](O)[C@H](C)O2)Oc2ccc(cc2Cl)[C@H]1O	–	MRSA	–	–	8 mg/L
CCCCCCCC/C=C\CCCCCCCC(=O)C(F)(F)P(=O)(O)O	–	ATCC33591 MRSA	–	drug-resistant strain	> 200 mg/L
Cn1cc(C2=C(c3cn(C4CCN(Cc5ccccn5)CC4)c4ccccc34)C(=O)NC2=O)c2ccccc21	–	NCTC8325	–	–	> 30 µM
Cc1ccc2nc(-c3ccc([N+](=O)[O-])cc3)[nH]c2c1	broth dilution	ATCC43300 MRSA	–	drug-resistant strain	256 mg/L
CC(c1ccc(Cl)c(Cl)c1)n1cnc2cc3c(cc21)CCC3 (stereo not drawn)	–	–	–	–	3.1 to 6.3 mg/L
COC(=O)c1cc(-c2cccc(NC(=O)Nc3ccc(Cl)cc3)c2)on1	broth dilution	ATCC29213	–	–	> 64 mg/L
CC1(C)CC[C@]2(C(=O)O)CC[C@]3(C)C(=CC[C@@H]4[C@@]5(C)CC[C@H](O)C(C)(C)[C@@H]5CC[C@]43C)[C@@H]2C1	–	ATCC25923	–	–	32 mg/L
Cc1ccc2nc(-c3ccc(Cl)cc3)[nH]c2c1	broth dilution	ATCC43300 MRSA	–	drug-resistant strain	512 mg/L
COC(=O)c1cc(-c2cccc(NC(=O)Nc3ccccc3)c2)on1	broth dilution	ATCC29213	–	–	> 64 mg/L

Compound	method	strain	time	setting	MIC
Cc1ccc2nc(-c3ccc(Cl)cc3)n(Cc3ccccc3)c2c1	broth dilution	ATCC43300 MRSA	–	drug-resistant strain	8 mg/L
C[C@@H](O)[C@H]1C(=O)N2C(C(=O)O)=C(S[C@@H]3CN[C@H](C(=O)N(C)C)C3)[C@H](C)[C@H]12	–	USA300	–	–	1 mg/L
Clc1ccc(-c2nc3ccccc3n2Cc2ccccc2)cc1Cl	broth dilution	ATCC43300 MRSA	–	drug-resistant strain	16 mg/L
COC(=O)c1cc(-c2cccc(NC(=S)Nc3ccccc3Cl)c2)on1	broth dilution	ATCC29213	–	–	> 64 mg/L
CC(C)(C)c1cc(NC(=O)Nc2ccc(Oc3ccncc3)cc2)no1	–	NCTC8325	–	–	100 µM
COc1cccc(-c2nc3ccc(C)cc3[nH]2)c1	broth dilution	ATCC43300 MRSA	–	drug-resistant strain	256 mg/L
C=C(NC(=O)C(=C)NC(=O)c1csc(C2=N[C@@H]3c4csc(n4)[C@H]4NC(=O)c5csc(n5)[C@H]([C@](C)(O)[C@@H](C)O)NC(=O)[C@H]5CSC(=N5)/C(=C/C)NC(=O)[C@H]([C@@H](C)O)NC(=O)c5csc(n5)[C@]3(CC2)NC(=O)[C@H](C)NC(=O)C(=C)NC(=O)[C@H](C)NC(=O)[C@H]([C@@H](C)CC)N[C@@H]2C=Cc3c([C@H](C)O)cc(nc3[C@H]2O)C(=O)O[C@@H]4C)n1)C(N)=O	–	MRSA	–	–	0.12 mg/L
Cc1ccc2[nH]c3c(c2c1)CCCC3NCCc1ccc(Br)cc1 (stereo not drawn)	broth dilution	VISA	–	–	4 mg/L
COC(=O)c1cc(-c2cccc(NC(=S)Nc3ccc(OC)cc3)c2)on1	broth dilution	ATCC29213	–	–	> 64 mg/L
COc1ccc(NC(=O)Nc2ccc(Cl)c(C(F)(F)F)c2)cc1	–	NCTC8325	–	–	3 µM
CN[C@@H]1[C@H](O)[C@H](NC)[C@H]2O[C@@]3(O)C(=O)C[C@@H](C)O[C@H]3O[C@@H]2[C@H]1O	broth dilution	8325	–	–	25 mg/L
Cc1ccc2nc(-c3cccnc3)[nH]c2c1	broth dilution	ATCC43300 MRSA	–	drug-resistant strain	128 mg/L
O=C(N[C@H](CO)[C@H](O)c1ccc([N+](=O)[O-])cc1)C(Cl)Cl	–	USA300	–	–	4 mg/L
CC1C(=NOCc2cn(-c3ccccc3)nn2)CC(c2ccccc2)OC1c1ccccc1 (stereo not drawn)	broth dilution	MTCC96	24 h	–	25 mg/L
COC(=O)c1cc(-c2cccc(NC(=O)Nc3ccc(C)c(Cl)c3)c2)on1	broth dilution	ATCC29213	–	–	> 64 mg/L
Oc1cc(Cl)ccc1Oc1ccc(Cl)cc1Cl	–	–	–	–	1.8 mg/L
C=CCn1c(-c2ccc([N+](=O)[O-])cc2)nc2ccc(C)cc21	broth dilution	ATCC43300 MRSA	–	drug-resistant strain	64 mg/L
CCC(CC)c1cc(CCN2CCCN(Cc3ccc(C(F)(F)F)cc3)CC2)nc(-c2ccncc2)n1	–	ATCCBAA1720	–	drug-resistant strain, clinical isolate	6 mg/L
COC[C@H]1OC(=O)c2coc3c2[C@@]1(C)C1=C(C3=O)[C@@H]2CCC(=O)[C@@]2(C)C[C@H]1OC(C)=O	–	NCTC8325	–	–	> 30 µM
CCCCCCC#Cc1cncc(-c2nnc(SCc3cc([N+](=O)[O-])cc([N+](=O)[O-])c3)n2C)c1	–	MRSA	–	drug-resistant strain	≥ 20 mg/L
COC(=O)c1cc(Oc2ccc(NC(=O)Nc3ccc(Cl)c(C(F)(F)F)c3)cc2)ccn1	–	NCTC8325	–	–	3 µM
Cc1cc(Cl)ccc1-c1ccc(/C=C2\SC(=S)N(CC(=O)O)C2=O)o1	broth dilution	MRSA USA300	–	drug-resistant strain	8 to 64 mg/L
